Measurements as given in PMC2839030 (Chemical research in toxicology, 2010).
Read-outs that look alike come from different tables or passages of the source.

Tests used:
Assay type in all cases: biochemical
[1] = biological target: T1, CYP1A1 (Homo sapiens, UniProt P04798); test: 7-Ethoxyresorufin O-deethylation; settings: for Type of inhibition of P450 1A1: pre-incubation assays in the presence and absence of NADPH
T1 sequence (P04798 1-512): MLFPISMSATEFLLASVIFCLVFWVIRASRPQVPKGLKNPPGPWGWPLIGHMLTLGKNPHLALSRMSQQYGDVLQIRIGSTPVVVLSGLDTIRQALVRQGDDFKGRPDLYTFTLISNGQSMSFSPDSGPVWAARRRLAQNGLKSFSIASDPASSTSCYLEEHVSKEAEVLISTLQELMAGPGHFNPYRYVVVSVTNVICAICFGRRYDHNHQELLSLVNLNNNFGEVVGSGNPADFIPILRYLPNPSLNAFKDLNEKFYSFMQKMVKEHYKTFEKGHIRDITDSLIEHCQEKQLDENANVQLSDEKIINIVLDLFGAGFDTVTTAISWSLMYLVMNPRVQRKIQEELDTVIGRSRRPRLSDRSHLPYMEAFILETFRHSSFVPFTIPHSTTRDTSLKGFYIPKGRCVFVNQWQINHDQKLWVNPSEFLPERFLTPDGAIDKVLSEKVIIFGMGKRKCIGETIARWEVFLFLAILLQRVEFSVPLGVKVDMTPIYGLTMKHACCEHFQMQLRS
Procedure, shortened: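 Human CYP1A1 supersomes with P450 reductase in 0.1 M phosphate pH 7.6 plus MgCl2, ethoxyresorufin (1.0 mM DMSO stock) and test compound in DMSO at varied concentrations. NADPH-regenerating system starts reaction, 37°C. Product fluorescence ex 530/em 585 nm. Quadratic fit of progress curves, b term as rate. IC50 from Dixon plot x-intercept. Mechanism: 5-min 37°C pre-incubation ± NADPH before substrate.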

[2] = biological target: T2, rat CYP2B1 (Rattus norvegicus, UniProt P00176); test: 7-Pentoxyresorufin O-depentylation
T2 sequence (P00176 1-491): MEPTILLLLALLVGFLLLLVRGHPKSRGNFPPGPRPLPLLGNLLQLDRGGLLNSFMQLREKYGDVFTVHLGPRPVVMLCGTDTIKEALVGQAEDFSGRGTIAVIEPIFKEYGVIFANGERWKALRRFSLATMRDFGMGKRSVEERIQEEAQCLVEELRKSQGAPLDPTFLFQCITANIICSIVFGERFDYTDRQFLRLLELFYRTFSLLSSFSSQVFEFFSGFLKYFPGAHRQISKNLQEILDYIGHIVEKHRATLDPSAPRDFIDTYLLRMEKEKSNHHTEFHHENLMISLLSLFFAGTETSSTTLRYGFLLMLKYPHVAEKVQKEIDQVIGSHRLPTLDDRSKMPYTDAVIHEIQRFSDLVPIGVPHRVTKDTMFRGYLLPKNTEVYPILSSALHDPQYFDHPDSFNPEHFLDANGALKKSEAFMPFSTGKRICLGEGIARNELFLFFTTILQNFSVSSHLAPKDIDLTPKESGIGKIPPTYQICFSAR
Procedure, shortened: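 Rat CYP2B1 supersomes (with P450 reductase and cytochrome b5) in 0.1 M potassium phosphate pH 7.6 with MgCl2, pentoxyresorufin (1.0 mM stock in DMSO) and test compound in DMSO at several concentrations, with a DMSO-only control. Reaction started with NADPH-regenerating system at 37°C; resorufin fluorescence read over time (ex 530/em 585 nm). Rates from second-order curve fits; IC50 from Dixon plot x-intercept.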

[3] = biological target: T3, human CYP2A6 (Homo sapiens, UniProt P11509); test: Coumarin 7-hydroxylation assay in supersomes
T3 sequence (P11509 1-494): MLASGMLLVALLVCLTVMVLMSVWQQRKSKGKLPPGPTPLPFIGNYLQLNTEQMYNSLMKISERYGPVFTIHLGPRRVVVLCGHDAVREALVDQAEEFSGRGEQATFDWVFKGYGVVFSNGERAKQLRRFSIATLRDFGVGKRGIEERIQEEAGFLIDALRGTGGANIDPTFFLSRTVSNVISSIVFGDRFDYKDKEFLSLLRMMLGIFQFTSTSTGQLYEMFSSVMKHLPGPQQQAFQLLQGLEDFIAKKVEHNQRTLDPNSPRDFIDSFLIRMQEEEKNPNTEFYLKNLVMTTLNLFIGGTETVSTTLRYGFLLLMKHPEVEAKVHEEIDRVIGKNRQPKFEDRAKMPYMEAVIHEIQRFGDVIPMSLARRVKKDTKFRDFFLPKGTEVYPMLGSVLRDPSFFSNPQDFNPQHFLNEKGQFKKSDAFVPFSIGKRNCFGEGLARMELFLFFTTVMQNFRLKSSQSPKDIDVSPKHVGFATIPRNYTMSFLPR

[4] = biological target: T4, human CYP1A2 (Homo sapiens, UniProt P05177); test: 7-Methoxyresorufin O-demethylation; settings: for Type of inhibition of P450 1A2: pre-incubation assays in the presence and absence of NADPH
T4 sequence (P05177 2-516 limits assumed): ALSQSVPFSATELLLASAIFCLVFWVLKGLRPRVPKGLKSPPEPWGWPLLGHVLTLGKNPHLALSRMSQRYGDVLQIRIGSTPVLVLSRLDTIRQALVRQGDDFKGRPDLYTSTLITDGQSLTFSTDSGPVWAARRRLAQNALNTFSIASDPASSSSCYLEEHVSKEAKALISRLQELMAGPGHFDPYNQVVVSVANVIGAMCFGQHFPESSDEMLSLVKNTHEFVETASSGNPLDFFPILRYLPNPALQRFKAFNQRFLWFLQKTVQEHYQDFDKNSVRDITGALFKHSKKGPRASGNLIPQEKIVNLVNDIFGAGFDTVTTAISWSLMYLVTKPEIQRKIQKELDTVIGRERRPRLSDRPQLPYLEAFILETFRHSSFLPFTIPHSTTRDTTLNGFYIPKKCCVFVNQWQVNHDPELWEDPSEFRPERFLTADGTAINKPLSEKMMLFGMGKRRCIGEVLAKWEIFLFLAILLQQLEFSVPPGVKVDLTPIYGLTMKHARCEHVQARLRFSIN

SMILES | IC50 [1] | Type of inhibition of P450 1A1 [1] | IC50 [2] | IC50 [3] | IC50 [4] | Type of inhibition of P450 1A2 [4] | IC50 ([1]; human, pH 7.6, probe 7-ethoxyresorufin)
CC#Cc1cc2cccc3ccc4cccc1c4c32 [Compound 4-MEP, 4-(1-propynyl)pyrene] | 0.37 µM | mechanism-based inhibitors | 2.26 µM | > 10 µM |  |  | 
C#Cc1ccc2ccc3cccc4ccc1c2c34 [Compound 1-EP, 1-ethynylpyrene] | 0.18 µM | mechanism-based inhibitors | 0.04 µM | > 10 µM | 0.32 µM | mechanism-based inhibitors | 
C#Cc1ccc2c(ccc3ccccc32)c1 [Compound 2-Ephen, 2-ethynylphenanthrene] | 0.61 µM | mechanism-based inhibitors | 0.17 µM | > 10 µM | 0.34 µM | mechanism-based inhibitors | 
C#Cc1ccc2ccc3ccccc3c2c1 [Compound 3-Ephen, 3-ethynylphenanthrene] | 1.03 µM | mechanism-based inhibitors | 0.48 µM | > 10 µM | 0.28 µM | mechanism-based inhibitors | 
CCC#Cc1ccc2ccc3cccc4ccc1c2c34 [Compound 1-EEP, 1-(1-butynyl)pyrene] | 0.72 µM | mechanism-based inhibitors | > 10 µM | > 10 µM | 0.43 µM | mechanism-based inhibitors | 
CC#Cc1ccc2ccc3cccc4ccc1c2c34 [Compound 1-MEP, 1-(1-propynyl)pyrene] | 0.02 µM | mechanism-based inhibitors | 0.83 µM | > 10 µM | 0.06 µM | mechanism-based inhibitors | 
CC#Cc1ccc2c(ccc3ccccc32)c1 [Compound 2-MEPhen, 2-(1-propynyl)phenanthrene] | 0.16 µM | mechanism-based inhibitors | > 10 µM | > 10 µM | 0.6 µM | mechanism-based inhibitors | 
C#Cc1cc2ccccc2c2ccccc12 [Compound 9-Ephen, 9-ethynylphenanthrene] | 0.62 µM | mechanism-based inhibitors | 0.07 µM | > 10 µM |  | mechanism-based inhibitors | 
CC#Cc1cc2ccccc2c2ccccc12 [Compound 9-MEPhen, 9-(1-propynyl)phenanthrene] | 2.63 µM | mechanism-based inhibitors | > 10 µM | > 10 µM |  | mechanism-based inhibitors | 2.26 µM
